From ChEMBL document CHEMBL1134682, “A novel series of 2,6,7-substituted 2,3-dihydro-1,4-benzodioxin and 2,6,7-substituted 1,4-benzodioxin derivatives as lipid peroxidation inhibitors. Structure-activity relationships for high inhibition of human low-density lipoprotein peroxidation” (J Med Chem, 2001)
Calls of active or inactive are those of the source. The rule behind the calls is not given here.

Tests used:
Homo sapiens [1] = species: Homo sapiens; assay: Concentration inhibiting 50% of the copper induced lipid peroxidation determined using th e thiobarbituric acid reactive substance and expressed as an MDA equivalent; type: functional
How it was run: (§1)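 Human LDL was isolated by ultracentrifugation (1.019 < d < 1.063) from pooled EDTA (0.04%) plasma of healthy normolipidemic donors. Oxidation was driven by Cu²⁺ for 3 h at 37 °C, with compounds in DMSO added just before. TBARS was read by the Yagi method as MDA equivalents. Ten concentrations from 10⁻⁷ to 10⁻³ M were run in duplicate, with IC50 by linear regression. A ratio versus probucol corrected for LDL batch.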

Homo sapiens [2] = species: Homo sapiens; assay: Compound was tested for the activity ratio versus probucol; type: functional; how it was run: as §1
Rattus norvegicus = species: Rattus norvegicus; assay: Inhibitory concentration against KCl induced rat thoracic aorta contraction; type: functional
How it was run: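 Isolated rat aorta was contracted with hyperpotassic KCl (60 mM). Inhibition of contraction was measured over eight increasing concentrations (10⁻⁸ to 3 × 10⁻⁵ M), each in duplicate, on two preparations. IC50 came from the concentration–response curve by linear regression.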

Homo sapiens [3] = species: Homo sapiens; assay: Tested for the activity ratio versus probucol; type: functional; how it was run: as §1
Homo sapiens [4] = species: Homo sapiens; assay: Concentration inhibiting 50% of the copper induced lipid peroxidation determined using the thiobarbituric acid reactive substance and expressed as an MDA equivalent; type: functional; how it was run: as §1
Mus musculus [5] = assay: Compound was tested for the time before the first gasps after ip administration of 20 mg/kg in hypoxia test; type: functional; settings: route intraperitoneal
How it was run: (§2)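 Male Swiss CD1 mice (25–30 g) were housed 1 week at 20–22 °C, 55% humidity, 12/12 light cycle. Compound was given ip 30 min before placing each mouse in a small box flushed with 96% N₂/4% O₂ at 12 L/min. Read-out was the time until the first gasps. Vincamine was the reference.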

Mus musculus [6] = assay: Compound was tested for the time before the first gasps after ip administration of 2.5 mg/kg in hypoxia test; inactive; type: functional, organism-based; set-up: dose 2.5 mg/kg; how it was run: as §2
Mus musculus [7] = assay: Compound was tested for the time before the first gasps after ip administration of 2.5 mg/kg in hypoxia test; type: functional; settings: route intraperitoneal; how it was run: as §2
Mus musculus [8] = assay: Compound was tested for change in the total cholesterol after (po) administration of 300 mg/kg in mice; type: functional
How it was run: (§3)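 Groups of six mice were made hypercholesterolaemic by a high-cholesterol, cholic-acid diet for 7 days. Compound was dosed po, half on day 6 and half on day 7, then mice were fasted overnight without food or water. Serum total cholesterol and heparin-precipitated LDL-VLDL were compared with hypercholesterolaemic controls.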

Mus musculus [9] = assay: Compound was tested for the time before the first gasps after ip administration of 1 mg/kg in hypoxia test; type: functional; settings: route intraperitoneal; how it was run: as §2
Homo sapiens [10] = species: Homo sapiens; assay: Concentration inhibiting 50% of the copper induced lipid peroxidation determined using th e thiobarbituric acid reactive substance and expressed as an MDA equivalent; Peroxidant; type: functional; how it was run: as §1
Mus musculus [11] = assay: Compound was tested for change in the LDL-VLDL fraction after (po) administration of 100 mg/kg in mice; type: functional; how it was run: as §3
Mus musculus [12] = assay: Compound was tested for change in the total cholesterol after (po) administration of 100 mg/kg in mice; type: functional; how it was run: as §3
Mus musculus [13] = assay: Compound was tested for change in the LDL-VLDL fraction after (po) administration of 300 mg/kg in mice; type: functional; how it was run: as §3

Row | IC50 (Rattus norvegicus) | IC50 (Homo sapiens [4]) | SMILES | Ratio (Homo sapiens [3]) | further results
1 | 2200 nM | 200 nM | O=C(C1COc2ccc(O)cc2O1)N1CCN(C(c2ccc(F)cc2)c2ccc(F)cc2)CC1 (configuration not stated) | 10 | 
2 |  | 1700 nM | COc1ccc(CN2CCN(C(=O)C3COc4ccc(O)cc4O3)CC2)c(OC)c1OC (configuration not stated) | 3 | 
3 |  | 500 nM | O=C(C1=COc2cc(O)ccc2O1)N1CCC(=C(c2ccc(F)cc2)c2ccc(F)cc2)CC1 | 2 | 
4 |  | 3000 nM | COc1ccc(CN2CCN(C(=O)C3=COc4ccc(O)cc4O3)CC2)c(OC)c1OC | 1.7 | 
5 |  | 9000 nM | Oc1ccc2c(c1)OC=C(C(=S)N1CCN(C(c3ccc(F)cc3)c3ccc(F)cc3)CC1)O2 | 0.5 | 
6 | 3100 nM | 1000 nM | CC(C)(C)c1cc2c(cc1O)OC=C(C(=O)N1CCN(C(c3ccc(F)cc3)c3ccc(F)cc3)CC1)O2 | 5 | 

Second part, the molecule before the results:

Row | SMILES | IC50 (Rattus norvegicus) | IC50 (Homo sapiens [4]) | Ratio (Homo sapiens [3]) | further results
7 | O=C(Nc1ccccc1)C1=COc2ccc(O)cc2O1 |  |  |  | IC50 (Homo sapiens [1]): 500 nM; Ratio (Homo sapiens [2]): 4
8 | O=C(C1=COc2ccccc2O1)N1CCN(C(c2ccc(F)cc2)c2ccc(F)cc2)CC1 | 1800 nM |  |  | 
9 | CC[C@]12CCCN3CCc4c(n(c5ccccc45)[C@@](O)(C(=O)OC)C1)[C@@H]32 [VINCAMINE] |  |  |  | Time (Mus musculus [5]): 147 s; IA (Mus musculus [6]): inactive
10 | O=C(C1=COc2cc(O)ccc2O1)N1CCN(C(c2ccc(F)cc2)c2ccc(F)cc2)CC1 | 560 nM | < 100 nM | >45 | Time (Mus musculus [7]): 108 s; Time (Mus musculus [5]): 67 s; Change (Mus musculus [8]): -7%; Time (Mus musculus [9]): 55 s
11 | Fc1ccc(C(c2ccc(F)cc2)N2CCN(C/C=C/c3ccccc3)CC2)cc1 [FLUNARIZINE] | 270 nM |  |  | 
12 | O=C(Oc1ccc2c(c1)OC=C(C(=O)N1CCN(C(c3ccc(F)cc3)c3ccc(F)cc3)CC1)O2)c1cccnc1 |  |  |  | IC50 (Homo sapiens [10]): Peroxidant
13 | CCCCN(C(=O)C1=COc2cc(O)c(C(C)(C)C)cc2O1)c1ccccc1 |  | 200 nM | 5 | 
14 | CCCCN(C(=O)C1=COc2ccc(O)cc2O1)c1ccccc1 |  | 400 nM | 2 | 
15 | O=C(C1COc2cc(O)ccc2O1)N1CCN(C(c2ccc(F)cc2)c2ccc(F)cc2)CC1 (configuration not stated) | 3000 nM | 3000 nM | 1.7 | 
16 | Oc1ccc2c(c1)OC=C(CN1CCC(=C(c3ccc(F)cc3)c3ccc(F)cc3)CC1)O2 |  | < 100 nM | >45 | 
17 | CC(C)(Oc1ccc(CCNC(=O)c2ccc(Cl)cc2)cc1)C(=O)O [BEZAFIBRATE] |  |  |  | Change (Mus musculus [11]): -20%; Change (Mus musculus [12]): -25%
18 | O=C(C1=COc2ccc(O)cc2O1)N1CCN(C(c2ccc(F)cc2)c2ccc(F)cc2)CC1 |  | 700 nM | 2.9 | 
19 | Oc1ccc2c(c1)OC=C(CN1CCN(C(c3ccc(F)cc3)c3ccc(F)cc3)CC1)O2 | 570 nM | 1000 nM | 5 | Time (Mus musculus [7]): 65 s; Time (Mus musculus [5]): 60 s; Change (Mus musculus [8]): -48%; Time (Mus musculus [9]): 78 s; Change (Mus musculus [11]): -35%; Change (Mus musculus [13]): -52%; Change (Mus musculus [12]): -33%
20 | Nc1ccc2c(c1)OC=C(C(=O)N1CCN(C(c3ccc(F)cc3)c3ccc(F)cc3)CC1)O2 |  | 35000 nM | 0.1 | 
21 | CCCCN(C(=O)C1=COc2cc(O)ccc2O1)c1ccccc1 |  | 1000 nM | 2 | 
22 | COc1ccc2c(c1)OC=C(C(=O)N1CCN(C(c3ccc(F)cc3)c3ccc(F)cc3)CC1)O2 |  | > 100000 nM | <0.005 | 
